Tests used:
Homo sapiens [1] = species: Homo sapiens; assay: Inhibition of recombinant full-length human AURKA I31F mutant assessed as residual activity at 10 uM using LRRASLG as substrate incubated for 40 mins in presence of [gamma-33P]ATP at Km concentration by radiometric assay relative to control
[2] = target: Ephrin type-A receptor 5 (Homo sapiens) (UniProt P54756); assay: Inhibition of recombinant human EPHA5 (655 to 956 residues) assessed as residual activity at 10 uM using poly (Glu,Tyr) 4:1 as substrate incubated for 40 mins in presence of [gamma-33P]ATP at Km concentration by radiometric assay relative to control
Homo sapiens [3] = species: Homo sapiens; assay: Inhibition of recombinant human PRAK 5 R291E mutant assessed as residual activity at 10 uM using KKLRRTLSVA as substrate incubated for 40 mins in presence of [gamma-33P]ATP at Km concentration by radiometric assay relative to control
[4] = target: Epidermal growth factor receptor (Homo sapiens) (UniProt P00533); assay: Inhibition of recombinant human EGFR (696 to end residues) assessed as residual activity at 10 uM using poly (Glu,Tyr) 4:1 as substrate incubated for 40 mins in presence of [gamma-33P]ATP at Km concentration by radiometric assay relative to control
[5] = target: Casein kinase II subunit alpha' (Homo sapiens) (UniProt P19784); assay: Inhibition of recombinant full length human CK2alpha2 assessed as residual activity at 10 uM using RRRDDDSDDD as substrate incubated for 40 mins in presence of [gamma-33P]ATP at Km concentration by radiometric assay relative to control
[6] = target: Platelet-derived growth factor receptor beta (Homo sapiens) (UniProt P09619); assay: Inhibition of recombinant human PDGFRbeta (557 to end residues) assessed as residual activity at 10 uM using poly (Glu,Tyr) 4:1 as substrate incubated for 40 mins in presence of [gamma-33P]ATP at Km concentration by radiometric assay relative to control
[7] = Half life in human microsomes at 1 uM in presence of NADPH; type: ADME, Microsome
Homo sapiens [8] = species: Homo sapiens; assay: Inhibition of recombinant full length human PI3K p110delta/p85alpha N253S mutant assessed as residual activity at 10 uM incubated for 40 mins in presence of [gamma-33P]ATP at Km concentration by radiometric assay relative to control
[9] = target: Calcium/calmodulin-dependent protein kinase type 1 (Homo sapiens) (UniProt Q14012); assay: Inhibition of human full length recombinant CAMKI assessed as residual activity at 10 uM using KKLRRTLSFAEPG as substrate incubated for 40 mins in presence of [gamma-33P]ATP at Km concentration by radiometric assay relative to control
[10] = target: Ephrin type-B receptor 4 (Homo sapiens) (UniProt P54760); assay: Inhibition of recombinant human EPHB4 (561 to end residues) assessed as residual activity at 10 uM using poly (Glu,Tyr) 4:1 as substrate incubated for 40 mins in presence of [gamma-33P]ATP at Km concentration by radiometric assay relative to control
[11] = target: Serine/threonine-protein kinase Chk1 (Homo sapiens) (UniProt O14757); assay: Inhibition of human full length recombinant CHK1 assessed as residual activity at 10 uM using KKKVSRSGLYRSP as substrate incubated for 40 mins in presence of [gamma-33P]ATP at Km concentration by radiometric assay relative to control
[12] = target: Serine/threonine-protein kinase 17A (Homo sapiens) (UniProt Q9UEE5); assay: Inhibition of human full length recombinant DRAK1 assessed as residual activity at 10 uM using KKLNRTLSFAEPG as substrate incubated for 40 mins in presence of [gamma-33P]ATP at Km concentration by radiometric assay relative to control
[13] = target: Casein kinase I isoform gamma-1 (Homo sapiens) (UniProt Q9HCP0); assay: Inhibition of recombinant human CK1gamma1 (25 to 355 residues) assessed as residual activity at 10 uM using KRRRALS(p)VAS as substrate incubated for 40 mins in presence of [gamma-33P]ATP at Km concentration by radiometric assay relative to control
[14] = target: Inositol hexakisphosphate kinase 1 (Homo sapiens, UniProt Q92551); assay: Binding affinity to IP6K1 (unknown origin) assessed as change in melting temperature by SYPRO orange dye-based assay
In short: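 Thermal shift format. Purified IP6K1 heated across a temperature gradient with the ligand at several concentrations. Binding read as the rise in protein melting temperature, including the maximal Tm shift (TmMax).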

[15] = target: Dual specificity mitogen-activated protein kinase kinase 1 (Homo sapiens) (UniProt Q02750); assay: Inhibition of full length recombinant human MEK1 assessed as residual activity at 10 uM using inactive MAPK2 as substrate incubated for 40 mins in presence of [gamma-33P]ATP at Km concentration by radiometric assay relative to control
[16] = target: ALK tyrosine kinase receptor (Homo sapiens) (UniProt Q9UM73); assay: Inhibition of human recombinant ALK (1058 to end residues) assessed as residual activity at 10 uM using KKKSPGEYVNIEF as substrate incubated for 40 mins in presence of [gamma-33P]ATP at Km concentration by radiometric assay relative to control
[17] = target: Inositol hexakisphosphate kinase 3 (Homo sapiens, UniProt Q96PC2); assay: Inhibition of IP6K3 (unknown origin) in presence of ATP at Km concentration by Cheng-Prusoff equation analysis
In short: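 Purified IP6K isoforms run in the ADP-Glo Max kinase assay with 1 mM ATP. Measured IC50 values converted to Ki with the Cheng-Prusoff equation.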

[18] = target: PI3-kinase p110-alpha/p85-alpha (Homo sapiens) (UniProt P27986+P42336); assay: Inhibition of recombinant full length human PI3K p110alpha/p85alpha assessed as residual activity at 10 uM incubated for 40 mins using phosphatidylinositol-4,5 bisphosphate as substrate in presence of [gamma-33P]ATP at Km concentration by radiometric assay relative to control; type: protein-complex assay
[19] = target: Inositol hexakisphosphate kinase 2 (Homo sapiens, UniProt Q9UHH9); assay: Inhibition of IP6K2 (unknown origin) incubated for 30 mins using IP6 as substrate in presence of ATP by ADP-Glo reagent based luminescence assay
In short: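 Luminescent ADP-Glo Max format adapted for IP6K, with purified enzyme and ATP at 1 mM, which is consumed as the kinase reaction proceeds. IC50 taken from the resulting inhibition data.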

[20] = system: Ribosomal protein S6 kinase beta-1 (Homo sapiens), P23443 [T412E]; assay: Inhibition of recombinant human p70S6K T412E mutant (1 to 421 residues) assessed as residual activity at 10 uM incubated for 40 mins in presence of [gamma-33P]ATP at Km concentration by radiometric assay relative to control
[21] = target: Mitogen-activated protein kinase 14 (Homo sapiens) (UniProt Q16539); assay: Inhibition of recombinant full length human SAPK2alpha assessed as residual activity at 10 uM using myelin basic protein as substrate incubated for 40 mins in presence of [gamma-33P]ATP at Km concentration by radiometric assay relative to control
Mitogen-activated protein kinase 14 (Homo sapiens), sequence (Q16539 whole entry): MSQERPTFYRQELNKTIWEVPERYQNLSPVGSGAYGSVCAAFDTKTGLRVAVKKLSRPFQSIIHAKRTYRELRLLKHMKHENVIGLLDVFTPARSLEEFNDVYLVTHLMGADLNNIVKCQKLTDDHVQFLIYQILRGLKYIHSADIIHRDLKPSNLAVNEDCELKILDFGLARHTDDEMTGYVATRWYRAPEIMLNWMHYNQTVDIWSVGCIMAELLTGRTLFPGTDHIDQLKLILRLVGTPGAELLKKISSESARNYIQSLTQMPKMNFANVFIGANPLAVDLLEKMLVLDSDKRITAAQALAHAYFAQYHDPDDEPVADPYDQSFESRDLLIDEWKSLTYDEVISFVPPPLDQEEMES

Calcium/calmodulin-dependent protein kinase type 1 (Homo sapiens), sequence (Q14012 whole entry, looked up): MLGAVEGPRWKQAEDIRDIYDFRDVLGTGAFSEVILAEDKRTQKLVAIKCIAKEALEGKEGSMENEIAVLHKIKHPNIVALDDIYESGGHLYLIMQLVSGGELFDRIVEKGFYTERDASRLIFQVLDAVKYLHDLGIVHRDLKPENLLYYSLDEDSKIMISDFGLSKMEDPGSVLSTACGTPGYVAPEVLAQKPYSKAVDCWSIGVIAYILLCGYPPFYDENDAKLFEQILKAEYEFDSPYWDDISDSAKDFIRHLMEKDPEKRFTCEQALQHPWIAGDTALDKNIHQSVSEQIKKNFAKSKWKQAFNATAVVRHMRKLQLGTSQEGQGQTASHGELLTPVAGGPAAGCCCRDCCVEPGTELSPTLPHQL
Serine/threonine-protein kinase 17A (Homo sapiens), sequence (Q9UEE5 whole entry, the tested form may be a part, canonical isoform): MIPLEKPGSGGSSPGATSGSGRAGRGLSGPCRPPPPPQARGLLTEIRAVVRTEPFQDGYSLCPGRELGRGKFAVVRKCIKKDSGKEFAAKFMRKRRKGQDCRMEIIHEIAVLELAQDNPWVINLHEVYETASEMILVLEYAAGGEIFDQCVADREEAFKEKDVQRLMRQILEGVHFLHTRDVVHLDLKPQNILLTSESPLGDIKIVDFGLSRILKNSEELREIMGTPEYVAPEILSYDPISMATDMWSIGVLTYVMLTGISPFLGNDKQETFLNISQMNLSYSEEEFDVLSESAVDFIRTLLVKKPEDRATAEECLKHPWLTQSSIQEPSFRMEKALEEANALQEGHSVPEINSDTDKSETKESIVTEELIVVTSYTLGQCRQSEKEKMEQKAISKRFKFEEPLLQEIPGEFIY
ALK tyrosine kinase receptor (Homo sapiens), sequence (Q9UM73 19-1620 limits assumed): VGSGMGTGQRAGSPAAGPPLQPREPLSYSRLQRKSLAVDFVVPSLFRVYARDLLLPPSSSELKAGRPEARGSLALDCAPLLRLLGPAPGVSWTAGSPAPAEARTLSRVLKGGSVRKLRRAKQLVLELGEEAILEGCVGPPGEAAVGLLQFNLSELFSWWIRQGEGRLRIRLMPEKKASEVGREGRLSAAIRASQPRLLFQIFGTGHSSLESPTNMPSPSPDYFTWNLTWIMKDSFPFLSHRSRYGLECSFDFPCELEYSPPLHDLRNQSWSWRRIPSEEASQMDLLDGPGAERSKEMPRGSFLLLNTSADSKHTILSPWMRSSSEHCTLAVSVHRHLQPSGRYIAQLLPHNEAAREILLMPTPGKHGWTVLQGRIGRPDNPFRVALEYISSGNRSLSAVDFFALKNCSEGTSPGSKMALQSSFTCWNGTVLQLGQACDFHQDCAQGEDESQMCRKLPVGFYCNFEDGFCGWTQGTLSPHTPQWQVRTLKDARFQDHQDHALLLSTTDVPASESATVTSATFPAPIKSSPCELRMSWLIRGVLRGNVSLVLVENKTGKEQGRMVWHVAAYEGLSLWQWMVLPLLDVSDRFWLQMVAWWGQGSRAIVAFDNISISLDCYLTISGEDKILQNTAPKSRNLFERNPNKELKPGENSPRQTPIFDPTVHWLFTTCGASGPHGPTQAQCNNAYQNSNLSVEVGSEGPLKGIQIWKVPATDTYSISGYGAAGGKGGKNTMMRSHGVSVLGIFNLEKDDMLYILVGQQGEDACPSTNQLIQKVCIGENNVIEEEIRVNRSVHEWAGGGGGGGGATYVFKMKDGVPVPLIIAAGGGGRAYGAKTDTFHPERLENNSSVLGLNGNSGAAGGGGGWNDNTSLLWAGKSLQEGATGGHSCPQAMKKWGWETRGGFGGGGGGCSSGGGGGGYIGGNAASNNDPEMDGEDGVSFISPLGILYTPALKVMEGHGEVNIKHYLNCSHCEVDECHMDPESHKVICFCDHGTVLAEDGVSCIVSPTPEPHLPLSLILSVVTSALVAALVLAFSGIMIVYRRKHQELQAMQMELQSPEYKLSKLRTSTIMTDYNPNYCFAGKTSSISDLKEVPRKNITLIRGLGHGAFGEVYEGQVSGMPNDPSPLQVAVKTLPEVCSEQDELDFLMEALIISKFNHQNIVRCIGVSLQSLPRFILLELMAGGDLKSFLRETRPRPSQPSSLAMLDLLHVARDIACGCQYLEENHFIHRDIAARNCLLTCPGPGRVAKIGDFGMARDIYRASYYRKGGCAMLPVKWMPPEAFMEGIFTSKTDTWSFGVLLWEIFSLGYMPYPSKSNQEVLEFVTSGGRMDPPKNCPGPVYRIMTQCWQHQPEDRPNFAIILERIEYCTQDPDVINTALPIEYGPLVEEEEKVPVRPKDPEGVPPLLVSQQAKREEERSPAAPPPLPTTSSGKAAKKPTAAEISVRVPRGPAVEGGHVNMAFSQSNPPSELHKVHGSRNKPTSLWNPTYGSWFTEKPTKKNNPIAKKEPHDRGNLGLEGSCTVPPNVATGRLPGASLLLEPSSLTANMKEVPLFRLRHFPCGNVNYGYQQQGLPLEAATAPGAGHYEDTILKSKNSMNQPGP
Ribosomal protein S6 kinase beta-1 (Homo sapiens), P23443 [T412E], sequence (P23443 whole entry T412E, looked up, the tested form may be a part): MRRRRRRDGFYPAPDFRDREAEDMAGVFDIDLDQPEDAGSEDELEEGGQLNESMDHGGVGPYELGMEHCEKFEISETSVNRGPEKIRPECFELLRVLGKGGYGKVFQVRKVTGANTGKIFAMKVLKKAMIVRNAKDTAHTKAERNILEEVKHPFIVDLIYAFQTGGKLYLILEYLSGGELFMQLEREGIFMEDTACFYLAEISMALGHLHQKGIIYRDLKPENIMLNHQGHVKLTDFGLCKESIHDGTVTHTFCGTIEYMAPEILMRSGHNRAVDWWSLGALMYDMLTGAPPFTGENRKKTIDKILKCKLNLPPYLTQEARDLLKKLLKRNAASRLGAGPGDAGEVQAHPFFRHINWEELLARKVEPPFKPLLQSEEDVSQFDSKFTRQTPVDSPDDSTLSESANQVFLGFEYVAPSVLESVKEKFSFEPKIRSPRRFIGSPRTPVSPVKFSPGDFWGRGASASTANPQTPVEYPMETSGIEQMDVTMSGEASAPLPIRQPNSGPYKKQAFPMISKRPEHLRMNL
Epidermal growth factor receptor (Homo sapiens), sequence (P00533 whole entry): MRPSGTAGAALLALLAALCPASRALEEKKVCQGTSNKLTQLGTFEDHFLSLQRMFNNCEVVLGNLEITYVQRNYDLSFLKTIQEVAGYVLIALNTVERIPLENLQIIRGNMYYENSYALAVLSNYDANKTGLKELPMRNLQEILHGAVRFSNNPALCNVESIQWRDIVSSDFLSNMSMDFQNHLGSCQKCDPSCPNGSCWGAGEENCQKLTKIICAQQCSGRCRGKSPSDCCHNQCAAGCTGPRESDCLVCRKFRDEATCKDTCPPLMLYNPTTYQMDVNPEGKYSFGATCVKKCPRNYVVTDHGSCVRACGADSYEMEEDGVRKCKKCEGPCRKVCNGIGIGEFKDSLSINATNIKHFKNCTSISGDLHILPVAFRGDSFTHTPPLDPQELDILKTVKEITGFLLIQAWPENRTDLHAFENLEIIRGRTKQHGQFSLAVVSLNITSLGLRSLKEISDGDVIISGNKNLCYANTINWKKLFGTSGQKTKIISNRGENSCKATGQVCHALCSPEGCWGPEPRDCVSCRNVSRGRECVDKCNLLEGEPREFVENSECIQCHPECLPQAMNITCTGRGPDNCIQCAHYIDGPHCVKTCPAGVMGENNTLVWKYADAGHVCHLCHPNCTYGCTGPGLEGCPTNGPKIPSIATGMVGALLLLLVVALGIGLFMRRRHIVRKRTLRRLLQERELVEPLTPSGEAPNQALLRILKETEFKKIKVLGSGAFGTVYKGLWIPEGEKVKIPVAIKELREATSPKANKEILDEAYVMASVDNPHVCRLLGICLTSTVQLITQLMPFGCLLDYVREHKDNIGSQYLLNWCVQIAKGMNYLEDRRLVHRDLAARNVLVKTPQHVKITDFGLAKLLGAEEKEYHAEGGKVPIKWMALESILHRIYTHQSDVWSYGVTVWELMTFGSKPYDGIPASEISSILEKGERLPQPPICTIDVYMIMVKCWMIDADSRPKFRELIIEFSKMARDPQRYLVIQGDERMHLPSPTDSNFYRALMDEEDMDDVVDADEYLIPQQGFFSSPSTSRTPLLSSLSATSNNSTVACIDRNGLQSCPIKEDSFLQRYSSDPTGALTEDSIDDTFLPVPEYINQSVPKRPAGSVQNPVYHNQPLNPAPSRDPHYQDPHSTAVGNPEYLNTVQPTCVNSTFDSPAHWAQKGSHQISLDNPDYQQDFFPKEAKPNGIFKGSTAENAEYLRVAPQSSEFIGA
Casein kinase II subunit alpha' (Homo sapiens), sequence (P19784 whole entry, looked up): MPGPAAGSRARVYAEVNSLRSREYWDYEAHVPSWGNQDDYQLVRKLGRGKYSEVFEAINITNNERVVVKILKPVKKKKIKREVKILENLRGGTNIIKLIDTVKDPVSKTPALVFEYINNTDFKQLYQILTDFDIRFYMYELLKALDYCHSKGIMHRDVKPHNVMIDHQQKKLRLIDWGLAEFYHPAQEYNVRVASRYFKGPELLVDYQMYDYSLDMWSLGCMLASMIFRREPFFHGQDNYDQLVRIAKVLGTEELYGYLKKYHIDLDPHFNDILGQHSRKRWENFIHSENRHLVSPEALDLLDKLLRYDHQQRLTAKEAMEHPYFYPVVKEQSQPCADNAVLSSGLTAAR

Structure (SMILES): COc1ccc2c(CCNc3nc(NCc4ccc(=O)[nH]c4)c4nc[nH]c4n3)c[nH]c2c1
- Activity (Homo sapiens [1]): 46%
- Activity [2]: 114%
- Activity (Homo sapiens [3]): 87%
- Activity [4]: 75%
- Activity [5]: 100%
- Activity [6]: 101%
- t1/2 [7]: 42 min
- Activity (Homo sapiens [8]): 95%
- Activity [9]: 77%
- Activity [10]: 69%
- Activity [11]: 91%
- Activity [12]: 69%
- Activity [13]: 6%
- ΔTm [14]: 6.6 °C
- Activity [15]: 11%
- Activity [16]: 88%
- Ki [17]: 9.62 µM
- Activity [18]: 99%
- IC50 [19]: 20 µM
- Activity [20]: 94%
- Activity [21]: 92%

Reference: ChEMBL document CHEMBL4396947, “Synthesis and characterization of novel isoform-selective IP6K1 inhibitors” (Bioorg Med Chem Lett, 2019)
